# Numbered stars: 1 amine (or outer) side, 2 acyl side, 3 side chain; on linkers, the order of the positions; unused ones are H or OH. Bridge positions count the residues as written; N and C are the ends. Square brackets hold non-standard residues; d marks the D form. Peptide text beside a SMILES is read from it. NGly(3-aminopropyl) = O=C(CN(CCCN[*:3])[*:1])[*:2]; N(2-Aminoethyl)Gly = O=C(CN(CCN[*:3])[*:1])[*:2]; Adipoyl = O=C(CCCCC(=O)[*:2])[*:1]; Suc = O=C(CCC(=O)[*:2])[*:1]
# Tests used:
# [1] = Permeability across human Caco-2 cells; type: ADME, cell-based
# Method in brief: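 Caco-2 cells (passage 60–66) were seeded on 0.4 µm polycarbonate inserts and used 21–23 days later at stable TEER (300–500 Ωcm²). After 30 min buffer pre-incubation at 37 °C with shaking, compound was added apically.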
# [2] = target: Melanocortin receptor 5 (Mus musculus) (UniProt P41149); assay: Stimulation of mouse MC5R expressed in HEK293 cells relative to NDP-MSH; type: cell-based
# Method in brief: (§1)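 HEK-293 cells stably expressing each melanocortin receptor were transfected with a CRE/β-galactosidase reporter. At 48 h post-transfection, cells were stimulated for 6 h with peptide (10^-4 to 10^-12 M) or 10^-4 M forskolin in DMEM containing 0.1 mg/mL BSA and 0.1 mM IBMX. Lysates were read with ONPG at OD 405 and normalized to protein (OD 595) and to forskolin response. Efficacy is expressed relative to NDP-MSH maximal stimulation.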
# [3] = target: Melanocyte-stimulating hormone receptor (Mus musculus) (UniProt Q01727); assay: Stimulation of mouse MC1R expressed in HEK293 cells relative to NDP-MSH; type: cell-based; method in brief: as §1
# [4] = target: Melanocortin receptor 4 (Mus musculus) (UniProt P56450); assay: Stimulation of mouse MC4R expressed in HEK293 cells relative to NDP-MSH; type: cell-based; method in brief: as §1
# Melanocortin receptor 4 [5] = target: Melanocortin receptor 4 (Mus musculus, UniProt P56450); assay: Agonist activity at mouse MC4R expressed in HEK293 cells; type: functional, cell-based; method in brief: as §1
# Melanocortin receptor 3 = Melanocortin receptor 3 (Mus musculus, UniProt P33033); assay: Agonist activity at mouse MC3R expressed in HEK293 cells; type: functional, cell-based; method in brief: as §1
# [6] = target: Melanocyte-stimulating hormone receptor (Mus musculus, UniProt Q01727); assay: Agonist activity at mouse MC1R expressed in HEK293 cells; type: functional, cell-based; method in brief: as §1
# Melanocortin receptor 5 = Melanocortin receptor 5 (Mus musculus, UniProt P41149); assay: Agonist activity at mouse MC5R expressed in HEK293 cells; type: functional, cell-based; method in brief: as §1
# [7] = target: Melanocortin receptor 3 (Mus musculus) (UniProt P33033); assay: Stimulation of mouse MC3R expressed in HEK293 cells relative to NDP-MSH; type: cell-based; method in brief: as §1
# [8] = AUC in Wistar rat plasma at 1 mg/kg, iv and 10 mg/kg, po; type: ADME, organism-based
# Method in brief: (§2)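 Conscious male Wistar rats with a jugular vein cannula implanted 24 h beforehand received peptide dissolved in water, as an iv bolus of 1 mg/kg (n = 5) or orally at 10 mg/kg (n = 2). Heparinized blood was sampled at several times up to 24 h. Plasma was separated at 4 °C, stored at -70 °C and analysed by HPLC-MS. Parameters came from noncompartmental analysis.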
# [9] = Biodistribution in rat brain at 10 mg/kg, po after 8 hrs; type: ADME, organism-based; design: dose 10 mg/kg, route oral; conditions: read-out: Drug uptake
# Method in brief: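 Rats were dosed at 10 mg/kg, iv or po. Brain was collected 8 h after dosing and extracted by a single protein precipitation (90% acetonitrile/10% formic acid, then 50 mM ammonium formate). Peptide was quantified by validated LC-MS/MS and expressed as […] tissue.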
# [10] = Volume of distribution at steady state in Wistar rat plasma at 1 mg/kg, iv and 10 mg/kg, po; type: ADME, organism-based; conditions: read-out: Vdss; method in brief: as §2
# [11] = Elimination half life in rat; type: ADME, tissue-based; conditions: plasma; method in brief: as §2
# Mus musculus [12] = assay: Effect on weight gain in ICR:Hsd (CD1) mouse at 0.5 mg/kg/day, po after 12 days relative to control; type: functional
# Method in brief: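 Mice (n = 9) were weighed daily, then given a daily oral gavage (5 mL/kg) of peptide at 100 µg/ml or water vehicle. Weight change from day 0 was expressed as mean ± SEM and compared with controls by Student's t-test.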
# Mus musculus [13] = assay: Reduction of food consumption in ICR:Hsd (CD1) mouse at 0.5 mg/kg, po after 1 hr relative to control; type: functional; design: scale not given: the % may be the effect or the level left
# Method in brief: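 Male ICR:Hsd (CD-1) mice, 7–8 weeks old and individually caged, were fasted 16 h and then gavaged once (5 mL/kg) with peptide at 100 µg/ml or with water vehicle (n = 24). Fixed food portions were given immediately and reweighed at 1, 2, 3, 4 and 5 h. Results are mean ± SEM, analysed by RM ANOVA with Tukey's test.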
# [14] = Tmax in Wistar rat plasma at 10 mg/kg, po; type: ADME, organism-based; design: dose 10 mg/kg, route oral; method in brief: as §2
# Rattus norvegicus = assay: Bioavailability in Wistar rat plasma at 1 mg/kg, iv and 10 mg/kg, po; type: ADME, organism-based; conditions: in vivo; method in brief: as §2
# [15] = Cmax in Wistar rat plasma at 10 mg/kg, po; type: ADME, organism-based; design: dose 10 mg/kg, route oral; method in brief: as §2
# [16] = Tmax in Wistar rat plasma at 1 mg/kg, iv; type: ADME, organism-based; design: dose 1 mg/kg, route intravenous; method in brief: as §2
# [17] = Cmax in Wistar rat plasma at 1 mg/kg, iv; type: ADME, organism-based; design: dose 1 mg/kg, route intravenous; method in brief: as §2
# [18] = Half life in Wistar rat plasma at 1 mg/kg, iv and 10 mg/kg, po; type: ADME, organism-based; method in brief: as §2
# Melanocortin receptor 4 [19] = target: Melanocortin receptor 4 (Homo sapiens, UniProt P32245); assay: Displacement of [125I]NDP-alpha-MSH from MC4R
# Chain of Melanocortin receptor 4 (Homo sapiens, UniProt P32245) (P32245 whole entry): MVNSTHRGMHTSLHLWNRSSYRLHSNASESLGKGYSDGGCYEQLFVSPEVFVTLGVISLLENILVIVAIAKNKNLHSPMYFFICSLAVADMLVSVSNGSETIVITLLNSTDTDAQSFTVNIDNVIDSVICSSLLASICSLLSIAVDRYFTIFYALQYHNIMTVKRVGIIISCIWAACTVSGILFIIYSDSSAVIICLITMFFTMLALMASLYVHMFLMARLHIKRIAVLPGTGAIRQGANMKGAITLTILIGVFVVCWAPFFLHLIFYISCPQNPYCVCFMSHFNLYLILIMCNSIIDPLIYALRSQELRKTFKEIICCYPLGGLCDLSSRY
# Chain of Melanocortin receptor 3 (P33033 whole entry): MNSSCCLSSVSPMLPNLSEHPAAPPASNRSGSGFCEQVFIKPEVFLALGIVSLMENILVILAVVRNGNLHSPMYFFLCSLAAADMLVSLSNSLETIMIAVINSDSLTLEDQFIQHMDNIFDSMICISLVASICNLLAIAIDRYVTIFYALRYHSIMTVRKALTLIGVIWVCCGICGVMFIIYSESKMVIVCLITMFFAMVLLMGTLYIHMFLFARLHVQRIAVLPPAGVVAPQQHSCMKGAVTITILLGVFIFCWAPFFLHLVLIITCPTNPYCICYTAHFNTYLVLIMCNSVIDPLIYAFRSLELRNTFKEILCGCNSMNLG
# Chain of Melanocortin receptor 3 (Mus musculus) (P33033 whole entry): as above
# Chain of Melanocortin receptor 5 (P41149 whole entry): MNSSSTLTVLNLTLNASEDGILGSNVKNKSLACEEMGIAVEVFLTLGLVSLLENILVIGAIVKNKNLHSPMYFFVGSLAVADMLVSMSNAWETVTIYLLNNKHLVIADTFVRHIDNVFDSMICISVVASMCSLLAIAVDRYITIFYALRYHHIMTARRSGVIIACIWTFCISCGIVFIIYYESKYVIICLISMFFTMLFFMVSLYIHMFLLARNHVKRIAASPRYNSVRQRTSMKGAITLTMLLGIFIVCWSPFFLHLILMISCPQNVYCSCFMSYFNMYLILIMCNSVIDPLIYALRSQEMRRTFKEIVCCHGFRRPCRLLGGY
# Chain of Melanocortin receptor 5 (Mus musculus) (P41149 whole entry): as above
# Chain of Melanocortin receptor 4 (Mus musculus, UniProt P56450) (P56450 whole entry): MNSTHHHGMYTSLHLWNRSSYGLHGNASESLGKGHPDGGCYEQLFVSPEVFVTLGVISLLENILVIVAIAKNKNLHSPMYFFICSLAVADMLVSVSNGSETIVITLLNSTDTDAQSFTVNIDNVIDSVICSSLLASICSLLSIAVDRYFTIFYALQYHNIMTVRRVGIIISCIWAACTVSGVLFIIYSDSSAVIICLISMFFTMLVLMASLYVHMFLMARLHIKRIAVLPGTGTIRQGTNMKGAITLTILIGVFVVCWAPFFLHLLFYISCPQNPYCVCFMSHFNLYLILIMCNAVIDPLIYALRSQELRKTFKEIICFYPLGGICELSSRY
# Chain of Melanocortin receptor 4 (Mus musculus) (P56450 whole entry): as above
# Chain of Melanocyte-stimulating hormone receptor (Q01727 whole entry): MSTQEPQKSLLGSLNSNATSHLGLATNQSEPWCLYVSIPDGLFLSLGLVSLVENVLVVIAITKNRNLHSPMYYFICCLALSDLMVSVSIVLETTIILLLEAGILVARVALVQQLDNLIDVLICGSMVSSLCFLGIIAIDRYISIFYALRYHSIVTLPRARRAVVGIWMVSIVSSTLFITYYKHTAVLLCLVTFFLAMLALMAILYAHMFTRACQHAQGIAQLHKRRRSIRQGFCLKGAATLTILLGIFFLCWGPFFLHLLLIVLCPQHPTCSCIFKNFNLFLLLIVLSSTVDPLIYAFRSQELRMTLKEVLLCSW
# Chain of Melanocyte-stimulating hormone receptor (Mus musculus) (Q01727 whole entry, looked up): as the sequence (Q01727 whole entry) above
Papp [1] [×10⁻⁶ cm/s],Efficacy [2] [%],Efficacy [3] [%],Efficacy [4] [%],EC50 (Melanocortin receptor 4 [5]) [nM],EC50 (Melanocortin receptor 3) [nM],EC50 [6] [nM],EC50 (Melanocortin receptor 5) [nM],Efficacy [7] [%],Structure (SMILES),also measured
25,–,–,–,–,–,–,–,–,CC(C)NCC(O)COc1cccc2ccccc12 (stereo not given) [PROPRANOLOL],–
18.8,100,100,100,4,1260,28,2,100,N=C(N)NCCC[C@@H]1NC(=O)[C@@H](Cc2ccccc2)NC(=O)[C@H](Cc2ccccc2)NC(=O)CCC(=O)NCCCN(CC(N)=O)C(=O)[C@H](Cc2c[nH]c3ccccc23)NC1=O (F[dF]RW[NGly(3-aminopropyl)]-NH2; linker N-5 via Suc),–
–,100,100,100,150,20500,550,390,100,N=C(N)NCCC[C@@H]1NC(=O)[C@@H](Cc2ccccc2)NC(=O)[C@H](Cc2ccccc2)NC(=O)c2ccccc2C(=O)NCCN(CC(N)=O)C(=O)[C@H](Cc2c[nH]c3ccccc23)NC1=O,IC50 (Melanocortin receptor 4 [19]): 100 nM
2.05,–,–,–,–,–,–,–,–,OC[C@@H](O)[C@@H](O)[C@H](O)[C@H](O)CO [MANNITOL],–
21,100,100,100,18,1460,120,20,100,N=C(N)NCCC[C@@H]1NC(=O)[C@@H](Cc2ccccc2)NC(=O)[C@H](Cc2ccccc2)NC(=O)CCCC(=O)NCCN(CC(N)=O)C(=O)[C@H](Cc2c[nH]c3ccccc23)NC1=O,–
19,100,100,100,5,7750,240,26,100,N=C(N)NCCC[C@@H]1NC(=O)[C@@H](Cc2ccccc2)NC(=O)[C@H](Cc2ccccc2)NC(=O)CCCCC(=O)NCCCN(CC(N)=O)C(=O)[C@H](Cc2c[nH]c3ccccc23)NC1=O (F[dF]RW[NGly(3-aminopropyl)]-NH2; linker N-5 via Adipoyl),–

Structure (SMILES),Papp [1] [×10⁻⁶ cm/s],Efficacy [2] [%],Efficacy [3] [%],Efficacy [4] [%],EC50 (Melanocortin receptor 4 [5]) [nM],EC50 (Melanocortin receptor 3) [nM],EC50 [6] [nM],EC50 (Melanocortin receptor 5) [nM],Efficacy [7] [%],also measured
N=C(N)NCCC[C@@H]1NC(=O)[C@@H](Cc2ccccc2)NC(=O)[C@H](Cc2ccccc2)NC(=O)CCC(=O)NCCN(CC(N)=O)C(=O)[C@H](Cc2c[nH]c3ccccc23)NC1=O (F[dF]RW[N(2-Aminoethyl)Gly]-NH2; linker N-5 via Suc),17.8,100,100,100,4,770,64,7,100,AUC [8]: 416 ng·h/mL; concentration at 8 h [9]: 4700 ng/g; Vd [10]: 2.1 L/kg; half-life [11]: 100 min; Activity (Mus musculus [12]): 2.8%; Activity (Mus musculus [13]): 46%; Tmax [14]: 37 min; F (Rattus norvegicus): 8.5%; Cmax [15]: 202 ng/mL; Tmax [16]: 5 min; Cmax [17]: 977 ng/mL; half-life [18]: > 105 min
N=C(N)NCCC[C@H](NC(=O)[C@H](Cc1c[nH]c2ccccc12)NC(=O)CN)C(=O)N[C@H](Cc1ccccc1)C(=O)N[C@@H](Cc1ccccc1)C(=O)O,12,–,–,–,–,–,–,–,–,–

# — ChEMBL document CHEMBL1143862, “Backbone cyclic peptidomimetic melanocortin-4 receptor agonist as a novel orally administrated drug lead for treating obesity” (J Med Chem, 2008)
